Results as given in ChEMBL document CHEMBL3868583, “6-Aryl substituted 4-(4-cyanomethyl) phenylamino quinazolines as a new class of isoform-selective PI3K-alpha inhibitors” (Eur J Med Chem, 2016).

Tests used:
Mus musculus [1] = assay: Toxicity in Swiss mouse implanted with Swiss mouse EAC cells assessed as body weight at 70 mg/kg, ip administered for 1 to 9 days measured on day 5 (reference value: 26.2 g); type: organism-based, Ehrlich; settings: in vivo
PC-3 [2] = assay: Induction of cell cycle arrest in human PC3 cells assessed as accumulation at G2 phase at 20 uM after 24 hrs by propidium iodide-staining based FACS analysis (reference value: 17 %); type: functional
How it was run: (§1)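 MCF-7 or PC-3 cells treated at indicated concentrations for 24 h, pelleted, PBS-washed, fixed in ice-cold 70% ethanol overnight at 4 °C. RNase 0.2 mg/mL 1 h at 37 °C, propidium iodide 10 µg/mL 30 min dark. 10,000 events (FL2-A vs FL2-W) by flow cytometry; fractions in apoptosis/sub-G1, G1, S, G2-M.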

Mus musculus [3] = assay: Toxicity in Swiss mouse implanted with Swiss mouse EAC cells assessed as body weight at 70 mg/kg, ip administered for 1 to 9 days measured on day 9 (reference value: 27.7 g); type: organism-based, Ehrlich; settings: in vivo
[4] = Downregulation of PI3Kalpha expression in human PC3 cells at 30 uM by Western blot analysis; type: functional, cell-based; settings: PC-3
How it was run: (§2)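 MCF-7 or PC-3 cells (2 × 10^6) treated with compound, lysed (1 × 10^6 cells) in cold NP-40 buffer with protease inhibitors 30 min on ice, 12,000 g 10 min 4 °C. 50 µg protein per lane on SDS-PAGE, PVDF transfer, 5% milk block, primary antibody 2 h, HRP secondary 1 h, ECL on film; β-actin internal control.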

PC-3 [5] = assay: Induction of cell cycle arrest in human PC3 cells assessed as apoptotic cells at 30 uM after 24 hrs by propidium iodide-staining based FACS analysis (reference value: 2 %); type: functional
How it was run: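 PC-3 cells exposed 24 h at indicated concentrations, pelleted, fixed overnight in ice-cold 70% ethanol at 4 °C, RNase 0.2 mg/mL at 37 °C 1 h, propidium iodide 10 µg/mL 30 min in dark; 10,000 events acquired (FL2-A vs FL2-W); DNA histograms modelled for apoptotic (sub-G1), G1, S and G2-M fractions.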

Mus musculus [6] = assay: Toxicity in Swiss mouse implanted with Swiss mouse EAT cells assessed as body weight at 15 mg/kg, ip administered for 1 to 9 days measured on day 13 (reference value: 24.1 g); type: organism-based; settings: in vivo
MCF7 [7] = assay: Induction of cell cycle arrest in human MCF7 cells assessed as accumulation at G1 phase at 10 uM after 24 hrs by propidium iodide-staining based FACS analysis (reference value: 50 %); type: functional; how it was run: as §1
MCF7 [8] = assay: Induction of apoptosis in human MCF7 cells assessed as loss of mitochondrial membrane potential at 10 uM after 24 hrs by rhodamine-123-staining based FACS analysis (reference value: 7 % ); type: functional
How it was run: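 Cells (MCF-7 or PC-3) exposed to indicated concentrations for 24 h; rhodamine-123 (5 µM) added 1 h before end. Cells collected, PBS-washed; fluorescence of 10,000 events read in FL-1 by flow cytometry, loss of mitochondrial potential scored as decreased intensity.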

Mus musculus [9] = assay: Toxicity in Swiss mouse implanted with Swiss mouse EAT cells assessed as mortality at 25 mg/kg, ip administered for 1 to 9 days measured on day 9 and 13; type: organism-based; settings: in vivo
How it was run: (§3)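 EAC cells harvested from 8–10-day ascitic Swiss mice; 1×10^7 cells injected intramuscularly into right thigh of Swiss male mice on day 0. Randomized next day: treated n=7, saline control n=10 (0.2 ml i.p.). Dosing i.p. days 1–9. […] Body weight and mortality tracked.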

[10] = Downregulation of PI3Kalpha expression in human MCF7 cells at 30 uM by Western blot analysis; type: functional, cell-based; how it was run: as §2
Mus musculus [11] = assay: Toxicity in Swiss mouse implanted with Swiss mouse EAT cells assessed as mortality at 15 mg/kg, ip administered for 1 to 9 days measured on day 9 and 13; type: organism-based; settings: in vivo; how it was run: as §3
Mus musculus [12] = assay: Toxicity in Swiss mouse implanted with Swiss mouse EAT cells assessed as body weight at 25 mg/kg, ip administered for 1 to 9 days measured on day 9 (reference value: 22.8 g); type: organism-based; settings: in vivo
Mus musculus [13] = assay: Toxicity in Swiss mouse implanted with Swiss mouse EAC cells assessed as body weight at 25 mg/kg, ip administered for 1 to 9 days measured on day 5 (reference value: 26.2 g); type: organism-based, Ehrlich; settings: in vivo
MCF7 [14] = assay: Induction of cell cycle arrest in human MCF7 cells assessed as apoptotic cells at 10 uM after 24 hrs by propidium iodide-staining based FACS analysis (reference value: 8 %); type: functional; how it was run: as §1
Mus musculus [15] = assay: Toxicity in Swiss mouse implanted with Swiss mouse EAC cells assessed as body weight at 25 mg/kg, ip administered for 1 to 9 days measured on day 1 (reference value: 22.8 g); type: organism-based, Ehrlich; settings: in vivo

## N#CCc1ccc(Nc2ncnc3ccc(-c4cncc5ccccc45)cc23)cc1
Mus musculus [1]
  Activity: 23 g
PC-3 [2]
  Activity: 9%
Mus musculus [3]
  Activity: 23.71 g
[4]
  Activity: 100%
PC-3 [5]
  Activity: 25%

## N#CCc1ccc(Nc2ncnc3ccc(-c4ccc5[nH]ccc5c4)cc23)cc1
Mus musculus [6]
  Activity: 22.57 g
MCF7 [7]
  Activity: 59%
MCF7 [8]
  Activity: 12%
Mus musculus [9]
  Activity: Non-Toxic
[10]
  Activity: 44%
Mus musculus [11]
  Activity: Non-Toxic
Mus musculus [12]
  Activity: 21 g
Mus musculus [13]
  Activity: 22 g
MCF7 [14]
  Activity: 7%
Mus musculus [15]
  Activity: 20.57 g
